Bioassay records (PubChem)
In the library only some 3.8% were active in any assay of this set; here they are far more common.
SDO1 yeast rescue: growth rescue of sdo1-depleted yeast, primary screen, S. cerevisiae, bone marrow failure model; 0.21% of 140,000 active; S. cerevisiae sdo1-depleted JHY4D growth rescue, OD600 30 h; stronger effect = higher value; pdr5 snq2 efflux-pump mutant strain; z-score at 10 µM; AID 817, 2007;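 active = z-score above 3 at both the 24 hr and the 30 hr optical density reads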;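 also: z-score against mean and SD of all compound wells on the same plate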
Yeast growth inh: growth inhibitors of yeast BB579 in restrictive medium, primary screen, yeast lifespan-shortening project, S. cerevisiae. OD615, 48 h. inhibition, % at 10 µM. 0.51% of 140,000 active;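 active = inhibition above a set limit, 3 SD over the mean compound inhibition, cut at about 44% in these data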
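controls = amphotericin B 10 µg/mL, positive | assay system = DeaD yeast strain BB579 | schedule = 48 h compound exposure at 30 °C after 4 h preincubation | detection = OD615 turbidity measurement | medium = restrictive CSMM-D medium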
Yeast life ext: compounds extending yeast replicative lifespan, primary screen, S. cerevisiae, OD615 | S. cerevisiae growth with nicotinamide; deaD strain in restrictive glucose medium | inhibition of the nicotinamide effect, % at 10 µM | 0.68% of 130,000 active;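 active = inhibition above a set limit, placed 3 SD over the median of all compounds, cut at about 26% in these data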;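 also: 0% = nicotinamide-treated wells and 100% = cells grown without nicotinamide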
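Test system – modified budding yeast, DeaD strain · Compound – single dose 10 µM compound, 0.25% DMSO · Times – culture preincubation 4 h, compound exposure 48 h, both 30 °C · Detection – optical density (absorbance) at 615 nm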
Measles CPE: compounds protecting cells from measles virus cytopathic effect, primary screen, measles RdRp inhibitor project, single point, MLSMR library, absorbance; 1.5% of 140,000 active; Measles virus-infected cells, CPE protection; protection (pct of control), % at 4 µM; in the data active = protection mostly above about 24%, no sharp cut-off; inactive = mostly below about 26%
RAM inhibit: inhibitors of the yeast RAM network, primary screen, dse1pr::URA3 reporter, 5-FOA selection; S. cerevisiae dse1pr::URA3 reporter, 5-FOA growth OD615, 2 d; analog-sensitive cbk1-as2 kinase mutant strain; 1.8% of 190,000 active; inhibition, % at 50 µM;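 active = inhibition above a set limit, 3 SD over mean compound inhibition, cut at about 8.4% in these data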;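 also: 0% = DMSO-only wells with no growth and 100% = 10 µM 1-NA-PP1 full growth; inhibition rescues growth on 5-FOA so higher OD means more RAM inhibition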
Active calls of the source: *; x = no result given.

SMILES | SDO1 yeast rescue | Yeast growth inh | Yeast life ext | Measles CPE | RAM inhibit
COc1ccc(-c2nc3ccccc3c(=O)n2CCN2CCOCC2)cc1 | -0.03 | -43 | 3 | 7 | 1
O=C(N[C@@H](Cc1c[nH]c2ccccc12)C(=O)O)c1ccc(Cl)cc1 | x | x | x | x | 8.9*
Cc1cccc(/C=c2\s/c(=C\C(=O)C(C)(C)C)[nH]c2=O)c1 | -2.2 | -59 | -5 | 4 | 5
O=C1NC(=S)N/C1=C/c1cc([N+](=O)[O-])ccc1N1CCOCC1 | x | x | x | x | 2
O=c1c2c3c(sc2n2cnnc2n1CCc1ccccc1)CCCC3 | -0.54 | -56 | -11 | 9 | 8.9*
CC1=C(C(=O)Nc2ccccc2C)C(c2cccs2)NC(=S)N1 (centres undefined) | 0.06 | -27 | 6 | 12 | 4
O=C1CCCN1c1ccc(S(=O)(=O)Oc2ccc(Cl)cc2)cc1[N+](=O)[O-] | -0.49 | -17 | -24 | 30 | 3
Cc1nn(Cc2ccccc2)c(C)c1NC(=O)Cn1nc([N+](=O)[O-])c(Cl)c1C | 1.1 | -21 | -4 | 14 | 0
COc1ccccc1NC(=S)NCCC(c1ccccc1)c1ccccc1 | -1 | 22 | -3 | 16 | 9.8*
CCCc1nc(Nc2nc3ccccc3o2)nc(C)c1C(=O)OCC | -1.1 | -58 | -4 | 6 | 11*
CCCCN(CC)CCCNC(=O)c1cc2c(=O)n(C)c3ccccc3c2n1C | -0.18 | 0 | -1 | 6 | 0
CNC(=S)N(Cc1ccc(OC)cc1)C1CC(=O)N(c2ccc(C(=O)OC)cc2)C1=O (centres undefined) | 0.2 | -32 | 0 | 19 | 1
CC(=O)CC(c1ccccc1)S(=O)(=O)c1ccc(C)cc1 (centres undefined) | -1 | 10 | -7 | 15 | 2
C#CC[N+](C)(C)CCCCCCCCCCCC | -1.8 | 25 | -7 | 5 | 0
O=C(O)c1cc2nc(-c3ccccc3)cc(C(F)(F)F)n2n1 | 0.26 | 29 | 57* | 6 | 0
O=C(NC(=S)Nc1cccc(Cl)c1N1CCCCC1)c1cccs1 | -1.2 | -21 | 3 | 35 | 9.4*
Cc1ccc(N2CCN(C3=NC(=O)/C(=C\c4cn[nH]c4-c4ccccc4)S3)CC2)cc1 | -0.37 | -11 | 4 | 9 | 7
O=C(O)CCCCn1c(SCc2cc(=O)n3cc(Cl)ccc3n2)nc2ccsc2c1=O | 0.12 | -32 | 5 | 17 | 5
CC(CCc1ccccc1)NC(=O)COC(=O)c1ccccc1O (centres undefined) | x | x | x | x | 1
CCOc1ccccc1NC(=O)C1=C(C)NC(=S)NC1c1cccs1 (centres undefined) | 0.08 | -17 | -2 | 4 | 9.8*
CCOC(=O)NC(Nc1ccc(S(N)(=O)=O)cc1)(C(=O)OCC)C(F)(F)F (centres undefined) | 0.65 | -15 | -13 | 7 | 1
CCn1c(COc2ccc(C)cc2)nnc1SCC(=O)Nc1cc(OC)ccc1OC | -1.2 | -3 | -8 | 49* | 3
CN(Cc1ccccc1)C(=O)COC(=O)c1ccccc1NS(=O)(=O)c1cccc(N)c1 | -0.3 | -27 | -2 | 5 | 2
c1ccc(-n2nnnc2CN2CCOCC2)cc1 | 0.74 | -2 | -4 | 5 | 1
COc1ccc(C(=O)C(CN2CCOCC2)c2ccccc2)cc1 (centres undefined) | -1.5 | -53 | 61* | 9 | 2
SMILES | SDO1 yeast rescue | Yeast growth inh | Yeast life ext | Measles CPE | RAM inhibit
O=C(c1cccc([N+](=O)[O-])c1)n1nc(-c2ccccc2)nc1NCc1ccccc1 | 0.88 | -2 | -1 | 25 | 9.7*
CCCCCCCCCSc1n[nH]c(N)n1 | -1.3 | -11 | -25 | 60* | -1
CCOC(=O)N1CCC(NC(=O)c2cc(C(=O)NCC(OC)OC)ccc2CO)CC1 | 1.8 | -26 | -3 | 20 | 1
O=c1c2c3c(sc2nc2n1CCC2)CCC3 | 0.57 | 15 | -18 | 36* | 5
CC(=O)OC(COc1ccccc1)Cn1cnc2cc(C)c(C)cc21 (centres undefined) | x | x | x | x | 0
c1ccc(CN2CCN(C3=Nc4cccc5cccc3c45)CC2)cc1 | 0.74 | -46 | -3 | 7 | 0
Cc1ccc(N/C(SCc2ccccc2C)=C(/C#N)C(=O)NCc2ccco2)cc1C | 0.08 | -20 | -1 | 11 | 3
CCOC(=O)Cc1csc(NC(=O)c2ccc(S(=O)(=O)N3CCCCC3)cc2)n1 | 0.74 | -10 | -7 | 39* | 2
O=c1c2sccc2n(Cc2ccc(F)cc2)c(=O)n1-c1ccc(F)cc1 | -0.56 | -13 | -1 | 35 | 10*
CC[C@H](C)[C@H](NC(N)=O)C(=O)NCCc1ccc(OC)c(OC)c1 | x | x | x | x | 2
COc1cc(OC)cc(-c2nnc(SCc3c(F)cccc3Cl)o2)c1 | -0.11 | -53 | 1 | 3 | 8.9*
CCNC(=O)c1ccccc1-c1nc(-c2ccccc2Cl)no1 | -0.35 | 10 | -19 | 35* | 1
CCOP(=O)(OCC)C(NC(=O)c1cccs1)C(F)(F)F (centres undefined) | x | x | x | x | 0
CCOc1ccc(NS(=O)(=O)c2ccc(NS(=O)(=O)c3ccc(SC)cc3)cc2)cc1 | 0.41 | -70 | 7 | 19 | 8.9*
O=C(/C=C/c1ccccc1)CC(O)(c1ccccc1)C(F)(F)C(F)F (centres undefined) | -1.9 | -42 | 40* | 14 | 3
COC(=O)C(Cc1ccc(OC(=O)c2ccccc2C)cc1)N1Cc2ccccc2C1=O (centres undefined) | -1.1 | -67 | -2 | 10 | 8.9*
CC(=O)/C(=C/c1ccc(N(C)C)cc1)C(=O)c1ccccc1 | -1 | -51 | 3 | 8 | 6
COc1ccc2c(c1)Cc1sc(NC(C)=O)nc1-2 | -0.28 | -41 | -16 | 38* | 2
Cc1ccc(C(=O)NNC(=O)c2cc(OCC(F)(F)F)ccc2OCC(F)(F)F)cc1 | -0.23 | -48 | -25 | 7 | 0
CCC1CCCCN1S(=O)(=O)c1ccc(S(=O)(=O)N(Cc2ccccn2)CC2CCCO2)cc1 (centres undefined) | -0.47 | -19 | 5 | 9 | 1
Cc1ccc(C(=O)NCCSc2ccc(Cl)cc2)cc1S(=O)(=O)Nc1ccccc1 | -0.28 | -37 | -5 | 43 | 10*
Cc1ccc(-c2csc(NC(=O)c3cccc(S(=O)(=O)N4CCN(C)CC4)c3)n2)cc1 | -1.8 | -22 | -15 | 6 | 2
CCOc1ccc(CCNC(=O)CN2CCN(Cc3ccccc3C)C2=O)cc1OCC | 1 | 2 | -17 | 4 | -1
O=C(NCc1ccccn1)NC12CC3CC(CC(C3)C1)C2 | 1.2 | -49 | 32* | 5 | 1
COc1cc(OC)cc(-c2nc(-c3cccs3)no2)c1 | x | x | x | x | 9.8*
CCOC(=O)c1c(C)oc2c1c(C(c1cccnc1)N1CCCCC1)c(O)c1ccccc12 (centres undefined) | -3.2 | -35 | 50* | 9 | 1
CCn1c2ccccc2c2cc(NC(=O)CCCN3C(=O)CCC3=O)ccc21 | 0.57 | -16 | -19 | 6 | -1
CC(=O)N1CCN(C(=O)CSc2nc3c(cnn3-c3ccccc3)c(=O)[nH]2)CC1 | 0.13 | -21 | -4 | 0 | 1
Cc1nn(C)c(Cl)c1CN1CCC(CO)(CC2CCCCO2)CC1 (centres undefined) | x | x | x | x | 2
